The source made the active and inactive calls.
Key:
[1] = system: molinema dessetae;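 further: in vitro assay on infective-stage larvae, EC90 being the concentration lethal to 90% of larvae after 7 days of exposure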
[2] = Effective concentration of compound necessary to kill 50% of infective larvae of Molinema dessetae after 7 days was determined in vitro; Value ranges from 100-500; type: functional
Summary of the method: (§1)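 Infective larvae from the intermediate host were decontaminated and held 20 per 1.5 mL in a biphasic medium: L929 feeder layer with RPMI and fetal calf serum (90:10), plus penicillin and streptomycin. Compound solutions at several concentrations were made in DMSO, and 10 μL of each was added. After 7 days, survival was corrected by control, in duplicate runs. EC ranges are given in μM.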

[3] = system: molinema dessetae; assay: Effective concentration of compound necessary to kill 90% of infective larvae of Molinema dessetae after 7 days was determined in vitro; Value ranges from 100-500; type: functional
Summary of the method: as §1

[4] = system: molinema dessetae; assay: Antifilarial activity against Molinema dessetae in vivo against male adult worms at a dose of 200 mg/kg subcutaneously once a day for 5 days; Inactive; type: functional, organism-based; set-up: dose 200 mg/kg
Summary of the method: (§2)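 Proechimys oris of both sexes were each infected with 200 infective larvae dissected from Aedes aegypti mosquitoes. Microfilaremia was checked, and the rodents were treated 150–180 days post-infection. Compound was given subcutaneously as a 1% carboxymethylcellulose suspension once daily for 5 consecutive days. Microfilaremia was followed for 6 weeks, then adult male and female worms were counted at autopsy. A compound was scored active if no males and ≤1.6 females were found (p = 0.12).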

[5] = Effective concentration of compound necessary to kill 50% of infective larvae of Molinema dessetae after 7 days was determined in vitro; type: functional
[6] = system: molinema dessetae; assay: Antifilarial activity against Molinema dessetae in vivo against female adult worms at a dose of 200 mg/kg subcutaneously once a day for 5 days; Inactive; type: functional, organism-based; set-up: dose 200 mg/kg
Summary of the method: as §2

[7] = Antifilarial activity against Molinema dessetae in vivo in Proechimys oris the natural host at a dose of 200 mg/kg subcutaneously once a day for 5 days. Value is expressed as number of infected P. oris.; type: functional; details: route subcutaneous
Summary of the method: as §2

[8] = system: molinema dessetae; assay: Antifilarial activity against Molinema dessetae in vivo against female adult worms at a dose of 200 mg/kg subcutaneously once a day for 5 days; Active; type: functional, organism-based; set-up: dose 200 mg/kg
Summary of the method: as §2

[9] = Antifilarial activity against Molinema dessetae in vivo in Proechimys oris the natural host at a dose of 100 mg/kg subcutaneously once a day for 5 days. Value is expressed as number of infected P. oris.; type: functional; details: route subcutaneous
Summary of the method: as §2

[10] = system: molinema dessetae; assay: Antifilarial activity against Molinema dessetae in vivo against male adult worms at a dose of 200 mg/kg subcutaneously once a day for 5 days; Active; type: functional, organism-based; set-up: dose 200 mg/kg
Summary of the method: as §2

[11] = Antifilarial activity against Molinema dessetae in vivo in Proechimys oris the natural host at a dose of 10 mg/kg subcutaneously once a day for 5 days. Value is expressed as number of infected P. oris.; type: functional; details: route subcutaneous
Summary of the method: as §2

[12] = system: molinema dessetae; assay: Antifilarial activity against Molinema dessetae in vivo against female adult worms at a dose of 10 mg/kg subcutaneously once a day for 5 days; Inactive; type: functional, organism-based; set-up: dose 10 mg/kg
Summary of the method: as §2

[13] = system: molinema dessetae; assay: Antifilarial activity against Molinema dessetae in vivo against male adult worms at a dose of 100 mg/kg subcutaneously once a day for 5 days; Active; type: functional, organism-based; set-up: dose 100 mg/kg
Summary of the method: as §2

[14] = system: molinema dessetae; assay: Antifilarial activity against Molinema dessetae in vivo against female adult worms at a dose of 100 mg/kg subcutaneously once a day for 5 days; Active; type: functional, organism-based; set-up: dose 100 mg/kg
Summary of the method: as §2

[15] = Effective concentration of compound necessary to kill 50% of infective larvae of Molinema dessetae after 7 days was determined in vitro; Value ranges from 20-100; type: functional
Summary of the method: as §1

[16] = system: molinema dessetae; assay: Effective concentration of compound necessary to kill 90% of infective larvae of Molinema dessetae after 7 days was determined in vitro; Value ranges from 20-100; type: functional
Summary of the method: as §1

[17] = system: molinema dessetae; assay: Antifilarial activity against Molinema dessetae in vivo against female adult worms at a dose of 100 mg/kg subcutaneously once a day for 5 days; Inactive; type: functional, organism-based; set-up: dose 100 mg/kg
Summary of the method: as §2

[18] = system: molinema dessetae; assay: Antifilarial activity against Molinema dessetae in vivo against male adult worms at a dose of 100 mg/kg subcutaneously once a day for 5 days; Inactive; type: functional, organism-based; set-up: dose 100 mg/kg
Summary of the method: as §2

[19] = system: molinema dessetae; assay: Antifilarial activity against Molinema dessetae in vivo against female adult worms at a dose of 200 mg/kg subcutaneously once a day for 5 days; type: functional, organism-based; set-up: dose 200 mg/kg
Summary of the method: as §2

In the case of `O=S(=O)(/C=C\c1ccccc1)N1CCOCC1`, the EC90 [1] is reported as > 500 µM and the EC50 [2] is reported as 500 µM.

With `CN(C)S(=O)(=O)/C=C\c1ccccc1` the EC90 [3] was 500 µM and the EC50 [2] was 500 µM.

In the case of `O=S(=O)(/C=C/c1ccccc1)N1CCOCC1`, the Activity [4] is reported as “inactive”, the EC50 [5] is reported as > 500 µM and the Activity [6] is reported as “inactive”. The Activity [7] was 2 and the EC90 [1] was > 500 µM.

For IVERMECTIN, the EC50 [5] was < 20 µM.

With `C[C@@]1(c2ccccc2)O[C@@H]1S(=O)(=O)N1CCOCC1` the Activity [4] was “inactive”, the EC50 [5] was > 500 µM and the Activity [6] was “inactive”. The Activity [7] was 2 and the EC90 [1] was > 500 µM.

For `O=S(=O)(C#Cc1ccccc1)N1CCOCC1`, the Activity [8] was “Active”, the Activity [9] was 2 and the EC50 [5] was < 20 µM. For the same compound, the Activity [10] was “Active”, the Activity [11] was 2 and the Activity [12] was “inactive”. For the same compound, the Activity [7] was 2, the EC90 [1] was < 20 µM and the Activity [13] was “Active”.

With `CCCCCCc1ccc(C2OC2S(=O)(=O)N2CCOCC2)cc1` (stereo not drawn) the Activity [4] was “inactive”, the Activity [6] was “inactive” and the Activity [7] was 1.

For `O=S(=O)([C@@H]1O[C@H]1c1ccccc1)N1CCOCC1`, the Activity [14] was “Active”, the Activity [9] was 3 and the EC50 [15] was 100 µM. For the same compound, the EC90 [16] was 100 µM and the Activity [13] was “Active”.

With `CCOC(=O)N1CCN(S(=O)(=O)C2OC2c2ccccc2)CC1` (stereo not drawn) the Activity [4] was “inactive”, the EC50 [5] was < 20 µM and the Activity [6] was “inactive”. For the same compound, the Activity [7] was 2 and the EC90 [16] was 100 µM.

In the case of `C=C(CS(=O)(=O)N1CCN(C)CC1)c1ccccc1`, the EC90 [1] is reported as > 500 µM and the EC50 [2] is reported as 500 µM.

For `CN1CCNCC1` [METHYLPIPERAZINE], the EC50 [5] was > 500 µM and the EC90 [1] was > 500 µM.

With `O=S(=O)(C1OC1c1ccccc1)N1CCN(c2cccc(C(F)(F)F)c2)CC1` (stereo not drawn) the Activity [4] was “inactive”, the EC50 [15] was 100 µM and the Activity [6] was “inactive”. It also gave an Activity [7] of 2 and an EC90 [16] of 100 µM.

With `CN1CCN(S(=O)(=O)[C@@H]2O[C@@H]2c2ccccc2)CC1` the Activity [17] was “inactive”, the EC90 [3] was 500 µM and the Activity [9] was 2. For the same compound, the EC50 [15] was 100 µM and the Activity [18] was “inactive”.

For `O=C(CN1CCOCC1)c1ccccc1`, the Activity [17] was “inactive”, the Activity [9] was 2 and the EC50 [5] was > 500 µM. The Activity [18] was “inactive” and the EC90 [1] was > 500 µM.

Compound `Cc1cccc(C2OC2S(=O)(=O)N2CCN(C)CC2)c1` (stereo not drawn) has an EC90 [3] of 500 µM and an EC50 [2] of 500 µM.

`O=S(=O)(C1OC1c1ccc(Cl)c(Cl)c1)N1CCCC1` (stereo not drawn) showed an EC50 [15] of 100 µM and an EC90 [16] of 100 µM.

For `CC1OC1S(=O)(=O)N(C)C` (stereo not drawn), the Activity [4] was “inactive”, the EC90 [3] was 500 µM and the EC50 [15] was 100 µM. The Activity [6] was “inactive” and the Activity [7] was 2.

With `CN1CCN(S(=O)(=O)C#Cc2ccccc2)CC1` the Activity [4] was “inactive”, the EC50 [5] was < 20 µM and the Activity [6] was “inactive”. The Activity [7] was 1 and the EC90 [1] was < 20 µM.

With `CCCN1CCN(S(=O)(=O)C2OC2c2ccccc2)CC1` (stereo not drawn) the Activity [4] was “inactive”, the EC90 [3] was 500 µM and the EC50 [15] was 100 µM. For the same compound, the Activity [19] was “inactive” and the Activity [7] was 2.

For `O=S(=O)(C1CC1c1ccccc1)N1CCOCC1` (stereo not drawn), the Activity [4] was “inactive”, the Activity [6] was “inactive” and the Activity [7] was 2.

With `CN1CCN(CC(=O)c2ccccc2)CC1` the Activity [17] was “inactive”, the Activity [9] was 1 and the EC50 [5] was > 500 µM. For the same compound, the Activity [18] was “inactive” and the EC90 [1] was > 500 µM.

Source: ChEMBL document CHEMBL1123563, “New antifilarial agents. 1. Epoxy sulfonamides and ethynesulfonamides” (J Med Chem, 1987)
